For orientation: IC50 means the concentration at which inhibition is half-maximal. Read a low IC50 as greater potency.

The assay deals with HepG2. The assay is described as follows: Antiproliferative activity against human HepG2 cells after 24 hrs by MTT assay. The assay is classed as functional, cell-based. To be noted: HepG2, 24 h. The procedure, abridged:
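Seeded at 1 × 10⁴ cells per well, incubated 24 h before treatment. MTT (20 µL of 5 mg/mL in PBS) added per well and incubated until purple precipitate appeared. Medium removed, precipitate dissolved in 150 µL DMSO, shaken 10 min, absorbance read at 570 nm. Growth expressed as percentage of untreated control.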
Background: Tetrazolium dyes change colour on reduction, which living cells bring about.
In turn, `COc1ccc(C(=O)/C=C/c2cccc3cc[nH]c23)c2c1C=CC(C)(C)O2` showed an IC50 of 7620 nM. With `CCOc1ccc(C(=O)/C=C/c2ccc3c(ccn3C)c2)c2c1C=CC(C)(C)O2` the figure was 750 nM; with `COc1ccc(C(=O)/C=C/c2ccc3c(ccn3C)c2)c2c1C=CC(C)(C)O2`, 840 nM. As to `COc1ccc(C(=O)/C=C/c2cccc3c2ccn3Cc2cccc(F)c2)c2c1C=CC(C)(C)O2`, the IC50 was more than 10000 nM. Under `COc1ccc(C(=O)/C=C/c2cn(Cc3ccc(F)cc3)c3ccccc23)c2c1C=CC(C)(C)O2` stands more than 10000 nM. With `COc1ccc(C(=O)/C=C/c2cn(CCN3CCOCC3)c3ccccc23)c2c1C=CC(C)(C)O2` the figure was 3230 nM; with `CC(C)COc1ccc(C(=O)/C=C/c2ccc3c(ccn3C)c2)c2c1C=CC(C)(C)O2`, 970 nM. Under `COc1ccc(C(=O)/C=C/c2cn(Cc3cccc(Cl)c3)c3ccccc23)c2c1C=CC(C)(C)O2` stands 2130 nM; under `COc1ccc(C(=O)/C=C/c2cn(Cc3ccc(Cl)cc3)c3ccccc23)c2c1C=CC(C)(C)O2`, more than 10000 nM. `COc1ccc(C(=O)/C=C/c2cn(Cc3cccc(Br)c3)c3ccccc23)c2c1C=CC(C)(C)O2` yielded an IC50 of 1380 nM. Under `CCCCC(=O)Oc1ccc(C(=O)/C=C/c2ccc3c(ccn3C)c2)c2c1C=CC(C)(C)O2` stands 920 nM; under `CCn1ccc2cccc(/C=C/C(=O)c3ccc(OC)c4c3OC(C)(C)C=C4)c21`, more than 10000 nM. With `COc1ccc(C(=O)/C=C/c2cn(Cc3ccccc3)c3ccccc23)c2c1C=CC(C)(C)O2` the figure was 1780 nM; with `COc1ccc(C(=O)/C=C/c2cn(CC=C(C)C)c3ccccc23)c2c1C=CC(C)(C)O2`, 2810 nM; with `COc1ccc(C(=O)/C=C/c2cccc3ccn(C)c23)c2c1C=CC(C)(C)O2`, more than 10000 nM.

As for `COc1ccc(C(=O)/C=C/c2ccc3cc[nH]c3c2)c2c1C=CC(C)(C)O2`, the IC50 is 4950 nM.

`COc1ccc(C(=O)/C=C/c2cccc3ccn(Cc4cccc(Cl)c4)c23)c2c1C=CC(C)(C)O2` came in with an IC50 of more than 10000 nM. Under `CCCCCOc1ccc(C(=O)/C=C/c2ccc3c(ccn3C)c2)c2c1C=CC(C)(C)O2` stands 670 nM; under `Cn1ccc2cc(/C=C/C(=O)c3ccc(OS(=O)(=O)c4c(F)c(F)c(F)c(F)c4F)c4c3OC(C)(C)C=C4)ccc21`, 1530 nM. Under `CC(C)Oc1ccc(C(=O)/C=C/c2ccc3c(ccn3C)c2)c2c1C=CC(C)(C)O2` stands 780 nM; under `COc1ccc(C(=O)/C=C/c2cn(Cc3ccccc3C(F)(F)F)c3ccccc23)c2c1C=CC(C)(C)O2`, more than 10000 nM. With `COc1cccc(S(=O)(=O)Oc2ccc(C(=O)/C=C/c3ccc4c(ccn4C)c3)c3c2C=CC(C)(C)O3)c1` the figure was 750 nM; with `COc1ccc(C(=O)/C=C/c2cn(Cc3cccc(F)c3)c3ccccc23)c2c1C=CC(C)(C)O2`, 3090 nM. For `COc1ccc(C(=O)/C=C/c2cccc3[nH]ccc23)c2c1C=CC(C)(C)O2`, the IC50 stood at 8380 nM. `COc1ccc(C(=O)/C=C/c2cccc3ccn(Cc4cccc(Br)c4)c23)c2c1C=CC(C)(C)O2` registered an IC50 of more than 10000 nM. Under `COc1ccc(C(=O)/C=C/c2ccc3[nH]ccc3c2)c2c1C=CC(C)(C)O2` stands 1060 nM. Under `COc1ccc(C(=O)/C=C/c2ccc3c(ccn3CCN3CCCCC3)c2)c2c1C=CC(C)(C)O2` stands 4450 nM; under `COc1ccc(C(=O)/C=C/c2cn(Cc3cccc(C(F)(F)F)c3)c3ccccc23)c2c1C=CC(C)(C)O2`, 2180 nM; under `COc1ccc(C(=O)/C=C/c2cn(Cc3ccc(C(F)(F)F)cc3)c3ccccc23)c2c1C=CC(C)(C)O2`, 3460 nM. Under `CCCCOc1ccc(C(=O)/C=C/c2ccc3c(ccn3C)c2)c2c1C=CC(C)(C)O2` stands 630 nM; under `COc1ccc(C(=O)/C=C/c2cccc3c2ccn3Cc2cccc(Br)c2)c2c1C=CC(C)(C)O2`, more than 10000 nM. The compound `COc1ccc(C(=O)/C=C/c2cn(Cc3ccc(Br)cc3)c3ccccc23)c2c1C=CC(C)(C)O2` registered an IC50 of more than 10000 nM.

These data come from ChEMBL document CHEMBL3232988, “Design, synthesis and biological evaluation of a series of pyrano chalcone derivatives containing indole moiety as novel anti-tubulin agents” (Bioorg Med Chem, 2014).
